Measured values as given in ChEMBL document CHEMBL4373686, “Methyl sulfonamide substituents improve the pharmacokinetic properties of bicyclic 2-pyridone based Chlamydia trachomatis inhibitors” (Medchemcomm, 2019).
In brackets after ≈: the same amount, converted by molar mass.

Key:
[1] = test system: Chlamydia trachomatis; test: Antibacterial activity against Chlamydia trachomatis 434/Bu serovar L2/ATCC VR-902B in HeLa 229 cells infected with cell lysates from 48 hrs at 2.5 uM compound treated HeLa 229 cells with Chlamydia trachomatis infection assessed as inhibition of reinfection and measured after 48 hrs post re-infection by DAPI staining based arrayscan automated microscopic method relative to control; assay type: functional, organism-based
In short: (§1)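 HeLa 229 cells infected with C. trachomatis L2 EBs at MOI 0.3–0.5; compound added in RPMI 1 h post infection; 44–48 h, then water lysis. 10-fold serial dilutions of lysate reinfect fresh HeLa; 44–46 h, methanol fixed, anti-Chlamydia/FITC antibody plus DAPI stain, IFUs counted by automated microscopy; % IFU versus DMSO control; three independent experiments, duplicates.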

[2] = Intrinsic clearance in human liver microsomes at 1 uM incubated for 5 to 60 mins in presence of NADPH by LC-MS/MS analysis; assay type: ADME, Microsome
In short: (§2)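 Liver microsomes 0.5 mg/ml, compound 1 μM in 100 mM phosphate pH 7.4; started with 1 mM NADPH (final). Sampled 0–60 min, quenched in cold acetonitrile, parent remaining by LC-MS/MS; ln % remaining versus time fitted by linear regression.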

[3] = Volume of distribution at steady state in C3H/HeJ mouse at 1.2 mg/kg, iv measured upto 24 hrs; settings: in vivo
[4] = Clearance in C3H/HeJ mouse at 1.2 mg/kg, iv measured upto 24 hrs; settings: in vivo
[5] = Half life in C3H/HeJ mouse at 1.2 mg/kg, iv measured upto 24 hrs; settings: in vivo
[6] = AUC (0 to infinity) C3H/HeJ mouse at 1.2 mg/kg, iv measured upto 24 hrs; settings: in vivo
[7] = test system: Chlamydia trachomatis; test: Antibacterial activity against Chlamydia trachomatis 434/Bu serovar L2/ATCC VR-902B in HeLa 229 cells infected with cell lysates from 48 hrs at 1 uM compound treated HeLa 229 cells with Chlamydia trachomatis infection assessed as inhibition of reinfection and measured after 48 hrs post re-infection by DAPI staining based arrayscan automated microscopic method relative to control; assay type: functional, organism-based; in short: as §1
[8] = Intrinsic clearance in mouse liver microsomes at 1 uM incubated for 5 to 60 mins in presence of NADPH by LC-MS/MS analysis; assay type: ADME, Microsome; in short: as §2
[9] = Apparent permeability from apical to basolateral side in human Caco2 cells at 1 uM after 15 to 60 mins by LC-MS/MS analysis; assay type: ADME, cell-based; settings: caco-2, 1 µM
In short: (§3)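 Caco-2 monolayers (passage 94–105) used on day 21 on filter supports; 1 μM donor solution applied apical or basolateral, pH 7.4 both chambers, 37 °C, 500 rpm stirring. Receiver sampled at 15, 30, 60 min, donor at 60 min for mass balance; LC-MS/MS with warfarin internal standard.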

[10] = Solubility of compound in PBS at 0.2 to 0.5 mg after 48 hrs by LC-MS/MS based shake flask method; assay type: physicochemical
[11] = Cmax in C3H/HeJ mouse at 1.2 mg/kg, iv measured upto 24 hrs; settings: in vivo
[12] = Efflux ratio of apparent permeability in human Caco2 cells at 1 uM after 15 to 60 mins by LC-MS/MS analysis; assay type: ADME, cell-based; settings: caco-2, 1 µM; in short: as §3
[13] = Fraction unbound in CD-1 mouse plasma at 10 uM incubated for 4 hrs by LC-MS/MS-based equilibrium dialysis method; assay type: ADME, cell-free
In short: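 Rapid equilibrium dialysis: 10% CD-1 mouse plasma in isotonic buffer spiked to 10 μM compound, 1% DMSO final, against phosphate buffer pH 7.4; 37 °C, 900 rpm, 4 h. Matrix-matched samples precipitated with methanol, LC-MS/MS; fu corrected for plasma dilution.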

[14] = test system: HeLa 229; test: Cytotoxicity against human HeLa 229 cells assessed as cell viability at 10 uM after 48 hrs resazurin dye based fluorescence method relative to control; settings: hela 229, 48 h
In short: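 HeLa cells in colorless DMEM with 10% FBS, compound in 0.5% DMSO for 48 h; resazurin added, 3 h at 37 °C, 5% CO2, dark; fluorescence ex 535/em 595 nm; triplicate wells as percent of DMSO control.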

[15] = Half life in C3H/HeOuJ mouse at 0.9 mg/kg, iv measured upto 24 hrs; assay type: ADME, organism-based; settings: in vivo
In short: (§4)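 Female C3H mice, three per dose and route; IV as 50 μL tail-vein injection in PBS with 10% cremophor, 5% EtOH, 4% DMSO; PO as 100 μL gavage in lipid-vehicle/water emulsion. Tail-vein blood at 10 min (IV) and 0.5–24 h; acetonitrile mixed, methanol extracted, LC-MS/MS against spiked blank blood standards; non-compartmental analysis, errors as SD.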

[16] = Cmax in C3H/HeOuJ mouse at 0.9 mg/kg, iv measured upto 24 hrs; assay type: ADME, organism-based; parameters: dose 0.9 mg/kg, route intravenous; settings: in vivo; in short: as §4
[17] = Clearance in C3H/HeOuJ mouse at 0.9 mg/kg, iv measured upto 24 hrs; assay type: ADME, organism-based; settings: in vivo; in short: as §4
[18] = AUC (0 to infinity) C3H/HeOuJ mouse at 0.9 mg/kg, iv measured upto 24 hrs; assay type: ADME, organism-based; parameters: dose 0.9 mg/kg, route intravenous, time infinity; settings: in vivo; in short: as §4
[19] = Volume of distribution at steady state in C3H/HeJ mouse at 0.9 mg/kg, iv measured upto 24 hrs; settings: in vivo

SMILES	inhibition [1]	inhibition [7]	Activity [14]	further results
Nc1c(Cc2cccc3ccccc23)c(C2CC2)c2n(c1=O)C(n1cc(-c3ccccc3)nn1)CS2 (racemic)	91%	90%		CLH [2]: 187 µL/min/mg; Vdss [3]: 27 L/kg; CL [4]: 0.51 L/h; t1/2 [5]: 3.7 h; AUC(0-inf) [6]: 0.1 µM·h; CLH [8]: 135 µL/min/mg; Papp [9]: 0.33 ×10⁻⁶ cm/s; solubility thermodynamic at 48 h [10]: 0.31 µM (≈ 0.152 µg/mL); Cmax [11]: 40 nM; Ratio [12]: 0.6; Fu [13]: < 0.1%
CN(C)c1c(Cc2cccc3ccccc23)cc(=O)n2c1SCC2C(=O)Nc1ccccc1 (racemic)	94%	78%	92%	
COc1c(Cc2cccc(C)c2C)cc(=O)n2c1SCC2C(=O)Nc1ccccc1 (racemic)	51%	22%	89%	
COc1c(Cc2cccc3ccccc23)cc(=O)n2c1SCC2n1cc(-c2ccccc2)nn1 (racemic)	81%		87%	
Cc1cccc(NC(=O)C2CSc3c(NS(C)(=O)=O)c(Cc4cccc5ccccc45)cc(=O)n32)c1 (racemic)	-2%		92%	
COc1c(Cc2cccc(C)c2C)c(N)c(=O)n2c1SCC2C(=O)Nc1ccccc1 (racemic)	25%		94%	
COC(=O)Nc1c(Cc2cccc3ccccc23)cc(=O)n2c1SCC2C(=O)Nc1ccccc1 (racemic)	12%		88%	
CC(=O)Nc1c(Cc2cccc3ccccc23)cc(=O)n2c1SCC2C(=O)Nc1ccccc1 (racemic)	3%	44%	90%	
COc1c(Cc2cccc3ccccc23)c(N)c(=O)n2c1SCC2C(=O)Nc1ccccc1 (racemic)	25%		94%	
CS(=O)(=O)Nc1c(Cc2cccc3ccccc23)cc(=O)n2c1SCC2n1cc(-c2ccccc2)nn1 (racemic)	88%		91%	
COc1c(Cc2cccc(C)c2C)cc(=O)n2c1SCC2c1nc(-c2ccccc2)no1 (racemic)	1%		91%	
COc1c(Cc2cccc3ccccc23)cc(=O)n2c1SCC2C(=O)Nc1ccc(C)cc1 (racemic)	94%	62%	89%	
Cc1cc(F)cc(NC(=O)C2CSc3c(NS(C)(=O)=O)c(Cc4cccc5ccccc45)cc(=O)n32)c1 (racemic)	6%	6%	91%	
COc1c(Cc2cccc(C)c2C)cc(=O)n2c1SCC2C(=O)Nc1cc(C)cc(F)c1 (racemic)	95%	77%	90%	CLH [2]: 184 µL/min/mg; t1/2 [15]: 1.2 h; CLH [8]: 440 µL/min/mg; Papp [9]: 2.1 ×10⁻⁶ cm/s; solubility thermodynamic at 48 h [10]: 0.32 µM (≈ 0.145 µg/mL); Ratio [12]: 3.2; Cmax [16]: 410 nM; CL [17]: 0.04 L/h; Fu [13]: 0.1%; AUC(0-inf) [18]: 0.95 µM·h; Vdss [19]: 1.1 L/kg
COc1c(Cc2cccc3ccccc23)c(N)c(=O)n2c1SCC2C(=O)Nc1ccc(C)cc1 (racemic)	51%		91%	
CC(C)Nc1c(Cc2cccc3ccccc23)cc(=O)n2c1SCC2C(=O)Nc1ccccc1 (racemic)	79%	25%	91%	
COc1c(Cc2cccc(C)c2C)cc(=O)n2c1SCC2C(=O)Nc1ccc(C)cc1 (racemic)	98%	71%	88%	
COc1c(Cc2cccc(C)c2C)c(N)c(=O)n2c1SCC2c1nc(-c2ccccc2)no1 (racemic)	17%		94%	
COc1c(Cc2cccc(C)c2C)c(N)c(=O)n2c1SCC2C(=O)Nc1ccc(C)cc1 (racemic)	56%		93%	
CS(=O)(=O)Nc1c(Cc2cccc3ccccc23)cc(=O)n2c1SCC2c1nc(-c2ccccc2)n[nH]1 (racemic)	20%		93%	
COc1c(Cc2cccc(C)c2C)c(N)c(=O)n2c1SCC2C(=O)Nc1cc(C)cc(F)c1 (racemic)	47%		92%	
O=C(Nc1ccccc1)C1CSc2c(O)c(Cc3cccc4ccccc34)cc(=O)n21 (racemic)	21%		93%	
COc1c(Cc2cccc3ccccc23)cc(=O)n2c1SCC2C(=O)Nc1ccccc1 (racemic)	24%		91%	
Nc1c(Cc2cccc3ccccc23)c(C2CC2)c2n(c1=O)C(C(=O)Nc1ccccc1)CS2 (racemic)	98%	94%		
O=C(Nc1ccccc1)C1CSc2c(C3CC3)c(Cc3cccc4ccccc34)cc(=O)n21 (racemic)	87%	67%		
